In series [1] the target is T1, Lanosterol 14-alpha demethylase (Candida albicans (strain SC5314 / ATCC MYA-2876) (Yeast), UniProt P10613). The series is described as follows: Inhibition of Candida albicans CYP51 assessed as reduction in [3-3H]lanosterol 14alpha-demethylation at 0.75 uM preincubated for 60 secs followed by NADPH addition measured after 60 mins by RP-HPLC analysis relative to control. As to conditions: 1 h. The essentials: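 C. albicans CYP51 expressed in E. coli and purified, 0.5 μM, with 1.0 μM rat NADPH-P450 reductase, dilauroylphosphatidylcholine and isocitrate dehydrogenase/isocitrate regeneration in 50 mM potassium phosphate pH 7.2, 10% glycerol, 0.1% Triton X-100. Substrate 25 μM final; inhibitor:enzyme:substrate 1.5:1:50. 37 °C, started with 100 μM NADPH. Sterols extracted with EtOAc, radio-HPLC. Triplicate, mean ± SD.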
T1 sequence (P10613 whole entry): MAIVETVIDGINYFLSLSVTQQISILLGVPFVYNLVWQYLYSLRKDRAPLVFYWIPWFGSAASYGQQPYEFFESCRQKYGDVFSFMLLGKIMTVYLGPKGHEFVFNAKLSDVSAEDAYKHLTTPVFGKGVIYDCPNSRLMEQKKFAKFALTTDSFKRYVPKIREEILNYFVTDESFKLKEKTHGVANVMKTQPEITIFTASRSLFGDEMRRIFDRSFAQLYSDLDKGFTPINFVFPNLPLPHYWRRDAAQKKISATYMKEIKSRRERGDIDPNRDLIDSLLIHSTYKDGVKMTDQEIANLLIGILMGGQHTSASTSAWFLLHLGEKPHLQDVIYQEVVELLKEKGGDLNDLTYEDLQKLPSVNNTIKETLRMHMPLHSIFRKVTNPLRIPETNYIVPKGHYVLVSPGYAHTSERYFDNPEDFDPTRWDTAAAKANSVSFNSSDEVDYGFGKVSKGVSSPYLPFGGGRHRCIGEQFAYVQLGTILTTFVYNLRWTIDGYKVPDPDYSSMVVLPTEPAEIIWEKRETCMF

In series [2] the target is Lanosterol 14-alpha demethylase (Aspergillus) (UniProt B8NUK6+Q9P8R0+G4WW85). The series is described as follows: Inhibition of Aspergillus fumigatus CYP51 assessed as reduction in [3-3H]eburicol 14alpha-demethylation at 0.75 uM preincubated for 60 secs followed by NADPH addition measured after 60 mins by RP-HPLC analysis relative to control. The method, boiled down:
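E. coli-expressed, purified CYP51 (0.5 μM) with rat NADPH-P450 reductase (1.0 μM), 100 μM dilauroylphosphatidylcholine, isocitrate dehydrogenase/isocitrate NADPH regeneration, in 50 mM K phosphate pH 7.2 with 10% glycerol and 0.1% Triton X-100. [3-3H]eburicol 25 μM final, inhibitor 0.75 μM final (1.5:1:50 inhibitor:enzyme:substrate), 37 °C. Started with 100 μM NADPH, 60 min, EtOAc extraction, radio-HPLC. Percent inhibition, triplicate, mean ± SD.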

Series [3] addresses T1, Lanosterol 14-alpha demethylase. Briefly: Binding affinity to Candida albicans CYP51 by spectral titration method. The settings on record: read-out: Kd(app). The method, boiled down:
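Purified CYP51 at 0.5 μM in 5 cm path cuvettes, titrated from 0.2 mM DMSO stocks over 0.1–0.8 μM ligand. Kd obtained by fitting to the quadratic tight-binding equation using total ligand and enzyme concentrations.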

In series [4] the target is T2, Lanosterol 14-alpha demethylase (Aspergillus, UniProt B8NUK6+G4WW85+Q9P8R0).
T2 sequence (B8NUK6 whole entry): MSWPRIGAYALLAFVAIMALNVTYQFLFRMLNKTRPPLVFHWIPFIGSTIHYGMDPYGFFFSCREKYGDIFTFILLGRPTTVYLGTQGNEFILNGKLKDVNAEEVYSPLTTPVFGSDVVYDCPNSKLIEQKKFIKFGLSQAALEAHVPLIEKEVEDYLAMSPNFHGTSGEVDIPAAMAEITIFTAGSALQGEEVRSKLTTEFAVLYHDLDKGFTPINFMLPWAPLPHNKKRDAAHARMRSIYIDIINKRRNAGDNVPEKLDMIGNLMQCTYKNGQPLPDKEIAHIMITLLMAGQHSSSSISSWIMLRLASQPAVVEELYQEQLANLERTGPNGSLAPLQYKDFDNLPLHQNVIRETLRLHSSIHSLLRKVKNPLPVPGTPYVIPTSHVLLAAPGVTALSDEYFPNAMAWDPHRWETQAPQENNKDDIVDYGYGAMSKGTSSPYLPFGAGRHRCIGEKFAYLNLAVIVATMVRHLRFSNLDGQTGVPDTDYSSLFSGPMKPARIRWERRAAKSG
T2 sequence (Q9P8R0 whole entry): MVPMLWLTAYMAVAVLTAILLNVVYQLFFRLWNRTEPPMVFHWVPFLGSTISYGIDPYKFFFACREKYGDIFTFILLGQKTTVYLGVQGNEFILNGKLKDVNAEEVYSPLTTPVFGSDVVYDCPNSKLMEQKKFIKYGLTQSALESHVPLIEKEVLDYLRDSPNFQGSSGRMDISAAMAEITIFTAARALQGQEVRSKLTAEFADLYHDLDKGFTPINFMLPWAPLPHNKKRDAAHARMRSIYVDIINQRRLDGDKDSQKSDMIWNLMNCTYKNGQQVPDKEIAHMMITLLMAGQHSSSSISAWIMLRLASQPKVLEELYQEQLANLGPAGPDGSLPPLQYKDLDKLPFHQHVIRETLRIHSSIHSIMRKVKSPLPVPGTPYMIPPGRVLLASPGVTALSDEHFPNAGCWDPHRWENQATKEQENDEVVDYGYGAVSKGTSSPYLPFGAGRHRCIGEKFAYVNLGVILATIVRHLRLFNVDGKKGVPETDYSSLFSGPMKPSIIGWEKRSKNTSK
T2 sequence (G4WW85 whole entry): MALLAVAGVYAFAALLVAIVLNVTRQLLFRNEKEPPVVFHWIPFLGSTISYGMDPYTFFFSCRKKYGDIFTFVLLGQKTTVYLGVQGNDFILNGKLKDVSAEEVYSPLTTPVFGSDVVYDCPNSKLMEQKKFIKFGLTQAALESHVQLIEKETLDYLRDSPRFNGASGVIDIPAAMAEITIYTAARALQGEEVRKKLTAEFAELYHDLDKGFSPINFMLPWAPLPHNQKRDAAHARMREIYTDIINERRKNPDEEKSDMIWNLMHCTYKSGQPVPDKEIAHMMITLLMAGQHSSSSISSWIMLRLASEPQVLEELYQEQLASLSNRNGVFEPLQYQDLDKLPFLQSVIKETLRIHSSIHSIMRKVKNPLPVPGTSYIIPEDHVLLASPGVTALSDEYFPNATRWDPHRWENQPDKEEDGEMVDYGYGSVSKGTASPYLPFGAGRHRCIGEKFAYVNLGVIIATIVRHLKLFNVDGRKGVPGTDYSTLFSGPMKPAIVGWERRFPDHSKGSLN
Briefly: Binding affinity to Aspergillus fumigatus CYP51 by spectral titration method. As to conditions: read-out: Kd(app). The method, boiled down: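 Purified CYP51 at 0.5 μM in 5 cm path cuvettes, titrated from 0.2 mM DMSO stocks over 0.1–0.8 μM ligand. Type II red shift of the Soret band (417 to 424 nm) followed as ΔA (Amax−Amin) in difference spectra. Kd obtained by fitting to the quadratic tight-binding equation using total ligand and enzyme concentrations.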

The target of series [5] is T1, Lanosterol 14-alpha demethylase. The series is described as follows: Potency index, ratio of VNI Kd(app) to compound Kd(app) for Candida albicans CYP51.

A word on the inhibition: it is the percentage by which the read-out fell short of the control.

On to `CC[C@@H]([C@H](C)O)n1ncn(-c2ccc(N3CCN(c4ccc(OC[C@@H]5CO[C@@](Cn6cncn6)(c6ccc(F)cc6F)C5)cc4)CC3)cc2)c1=O` [POSACONAZOLE], for which the inhibition at 0.75 µM in series [1] is 98%. The inhibition in series [2] was determined as 93%. In addition, the figures for the Kd in series [3] and in series [4] were 0.081 µM and 0.131 µM, respectively. For the same molecule, in series [5], the Ratio was determined as 3.5.

The values above are taken from ChEMBL document CHEMBL4118269 (J Med Chem, 2018).
